Assay [1] has as its target T1, Integrin alpha-4/beta-1 (Homo sapiens, UniProt P05556+P13612). The assay is described as follows: Agonist activity at alpha4beta1 integrin receptor in human Jurkat E6.1 cells assessed as increase in VCAM1-induced cell adhesion pre-incubated for 30 mins. Type of assay: cell-based. A digest of the protocol: (§1)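 Integrin-mediated adhesion. αvβ3: SK-MEL-24 cells adhering to FN. α5β1: K562 cells adhering to FN. α4β1: Jurkat E6.1 cells adhering to VCAM-1. Values are mean ± SD, n=3.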

In assay [2] the target is T2, Integrin alpha-5/beta-1 (Homo sapiens, UniProt P05556+P08648). The assay can be described thus: Activity at alpha5beta1 integrin receptor in human K562 cells assessed as effect on fibronectin-induced cell adhesion pre-incubated for 30 mins. Type of assay: cell-based. A digest of the protocol:
as §1

Assay [3] deals with T3, Integrin alpha-V/beta-3 (Homo sapiens, UniProt P05106+P06756). The assay is described as follows: Activity at alphaVbeta3 integrin receptor in human SK-MEL-24 cells assessed as effect on fibronectin-induced cell adhesion pre-incubated for 30 mins. The assay is classed as cell-based. A digest of the protocol:
as §1

Assay [4] addresses T1, Integrin alpha-4/beta-1. The assay is described as follows: Activity at alpha4beta1 integrin receptor in human Jurkat E6.1 cells assessed as effect on VCAM1-induced cell adhesion pre-incubated for 30 mins. The assay is classed as cell-based. Summed up:
as §1

The target in assay [5] is T2, Integrin alpha-5/beta-1. The assay is described as follows: Binding affinity to alpha5beta1 integrin receptor (unknown origin) incubated fro 30 mins by competitive solid-phase binding assay. The assay is classed as protein-complex assay. Summed up: (§2)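 Competitive solid-phase binding assay using FN for αvβ3 and α5β1, giving IC50. Mean ± SEM, n=3.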
The target in assay [6] is T1, Integrin alpha-4/beta-1. The assay can be described thus: Binding affinity to alpha4beta1 integrin receptor (unknown origin) incubated for 1 hr by scintillation proximity binding assay. The assay is classed as protein-complex assay. Summed up:
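Scintillation proximity binding assay for α4β1, giving IC50. Mean ± SEM, n=3.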
In general terms: SPA uses beads or plates that emit light when radiolabelled molecules are held near them.

The target in assay [7] is T3, Integrin alpha-V/beta-3. The assay can be described thus: Agonist activity at alphaVbeta3 integrin receptor in human SK-MEL-24 cells assessed as increase in fibronectin-induced cell adhesion at 10 ug/ml added 10 mins after pre-incubation with neutralizing antibody to integrin alphaV-subunit. The assay is classed as cell-based. Summed up: (§3)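 Neutralizing antibody against the αv subunit was added to SK-MEL-24 or Saos-2 cells 10 min before the compounds (10 μg/mL). Adhesion was then measured.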

Assay [8] concerns the target T3, Integrin alpha-V/beta-3. The assay can be described thus: Agonist activity at alphaVbeta3 integrin receptor in human Saos-2 cells assessed as increase in cell adhesion to wells coated with compound by passive absorption in absence of fibronectin. Type of assay: cell-based. Summed up: (§4)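 Compounds were coated onto wells by passive absorption, with no FN present. Adhesion of SK-MEL-24 or Saos-2 cells was compared with BSA-coated wells. Mean ± SEM from three independent experiments run in quadruplicate; Newman-Keuls test after ANOVA.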

Assay [9] deals with T3, Integrin alpha-V/beta-3. The assay is described as follows: Agonist activity at alphaVbeta3 integrin receptor in human SK-MEL-24 cells assessed as increase in fibronectin-induced cell adhesion pre-incubated for 30 mins. The assay is classed as cell-based. A digest of the protocol: as §1
Assay [10] concerns the target T3, Integrin alpha-V/beta-3. The assay is described as follows: Binding affinity to alphaVbeta3 integrin receptor (unknown origin) incubated fro 30 mins by competitive solid-phase binding assay. Type of assay: protein-complex assay. Summed up:
as §2

The target of assay [11] is T3, Integrin alpha-V/beta-3. The assay can be described thus: Agonist activity at alphaVbeta3 integrin receptor (unknown origin) expressed in HEK293 cells assessed as induction of ERK1/2 phosphorylation at 1 nM to 100 nM incubated for 1 hr by Western blot analysis. The assay is classed as cell-based. A digest of the protocol: (§5)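 HEK293 cells were transfected with plasmids coding αv and β3 subunits; untransfected HEK293 served as negative control and FN as positive control. ERK1/2 phosphorylation was quantified by band densitometry against vehicle. Mean ± SEM, n=5; Newman-Keuls test after ANOVA.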
In general terms: A western blot detects proteins with antibodies after separation by electrophoresis.

Assay [12] addresses T3, Integrin alpha-V/beta-3. The assay is described as follows: Agonist activity at alphaVbeta3 integrin receptor in human SK-MEL-24 cells assessed as increase in cell adhesion to wells coated with compound by passive absorption in absence of fibronectin. Type of assay: cell-based. Summed up:
as §4

The target of assay [13] is T3, Integrin alpha-V/beta-3. The assay can be described thus: Agonist activity at alphaVbeta3 integrin receptor in human Saos-2 cells assessed as increase in fibronectin-induced cell adhesion pre-incubated for 30 mins. The assay is classed as cell-based.
Assay [14] concerns the target T3, Integrin alpha-V/beta-3. The assay is described as follows: Agonist activity at alphaVbeta3 integrin receptor in human Saos-2 cells assessed as increase in fibronectin-induced cell adhesion at 10 ug/ml added 10 mins after pre-incubation with neutralizing antibody to integrin alphaV-subunit. Type of assay: cell-based. Summed up:
as §3

The target of assay [15] is T2, Integrin alpha-5/beta-1. The assay is described as follows: Antagonist activity at alpha5beta1 integrin receptor in human K562 cells assessed as reduction in fibronectin-induced cell adhesion pre-incubated for 30 mins. Type of assay: cell-based. A digest of the protocol:
as §1

Assay [16] addresses Mitogen-activated protein kinase; ERK1/ERK2 (Homo sapiens) (UniProt P27361+P28482). The assay is described as follows: Activation of ERK1/2 phosphorylation in HEK293 cells at 1 nM to 100 nM incubated for 1 hr by Western blot analysis. The assay is classed as cell-based. A digest of the protocol: as §5
Assay [17] addresses T2, Integrin alpha-5/beta-1. The assay is described as follows: Agonist activity at alpha5beta1 integrin receptor in human K562 cells assessed as increase in fibronectin-induced cell adhesion pre-incubated for 30 mins. The assay is classed as cell-based. A digest of the protocol: as §1
The target in assay [18] is T1, Integrin alpha-4/beta-1. The assay can be described thus: Agonist activity at alpha4beta1 integrin receptor in human Jurkat E6.1 cells assessed as induction of ERK1/2 phosphorylation incubated for 1 hr by Western blot analysis. The assay is classed as cell-based. A digest of the protocol:
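Jurkat cells (α4β1) were treated across a concentration range with VCAM-1 as positive control. ERK1/2 phosphorylation was quantified by band densitometry against vehicle. Mean ± SEM, n=5; Newman-Keuls test after ANOVA.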

The target in assay [19] is T1, Integrin alpha-4/beta-1. The assay is described as follows: Agonist activity at alpha4beta1 integrin receptor in human Jurkat E6.1 cells assessed as increase in VCAM1-induced cell adhesion at 10 ug/ml pre-incubated for 30 mins in presence of 10 ug/ml neutralizing antibody to alpha4 integrin subunit. The assay is classed as cell-based.
In assay [20] the target is T2, Integrin alpha-5/beta-1. The assay can be described thus: Antagonist activity at alpha5beta1 integrin receptor in human K562 cells assessed as reduction in fibronection-induced ERK1/2 phosphorylation at 1 nM to 100 nM pre-incubated for 1 hr before fibronectin stimulation for 1 hr by Western blot analysis. Type of assay: cell-based. Summed up:
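K562 cells (α5β1) were treated with compound and stimulated with FN. FN-induced ERK1/2 phosphorylation was quantified by band densitometry against vehicle and FN. Mean ± SEM, n=5; Newman-Keuls test after ANOVA.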

Activity calls are given as the source filed them. The calls are words filed in the database; no cut-off is given here.

The EC50 is the midpoint of the concentration-response curve. For orientation: IC50 means the concentration that inhibits the measured activity by half.

As for `Cc1ccccc1NC(=O)N1CCC1=O`, the EC50 in assay [1] was found to be 976 nM. Besides, the Activity in assay [2] and in assay [3] was greater than 5 µM in each case.

Consider `NCc1ccc(NC(=O)N2C(=O)C[C@H]2C(=O)O)cc1`, for which the Activity in [3] and in assay [4] was greater than 5 µM throughout.

Take `Cc1ccccc1NC(=O)NCC(=O)O`: the IC50 is greater than 1000 nM in assay [5], greater than 1000 nM in assay [6], 3.4 nM in [10] and 3510 nM in assay [15]. The result in assay [7], in assay [14] and in assay [16] was inactive. Further, the result in assay [8], in [11] and in assay [12] was Active. The EC50 in [9] amounted to 84.8 nM; in assay [13], 299 nM. Further, in assay [4], the Activity was greater than 5 µM.

`O=C(O)CNC(=O)CC1CC(=O)N1` (stereo not given): the Activity in assay [3] and in [4] was greater than 5 µM throughout. Also, the IC50 in assay [15] is 1110 nM.

As to `Cc1ccccc1NC(=O)N1C(=O)C[C@@H]1C(=O)NCCC(=O)O`, the 50% inhibitory concentration (IC50) in assay [5] was 11.9 nM; in [6], greater than 1000 nM; in assay [10] it was greater than 1000 nM; in assay [15] it was 96.9 nM. Also, the Activity in [3] and in [4] was greater than 5 µM each time.

For the molecule `O=C(O)/C=C1/CC(=O)N1`, the IC50 is greater than 1000 nM in assay [5], 294 nM in assay [6] and 29 nM in assay [10]. The result in assay [7], in [14] and in assay [16] was inactive. For the same molecule, the result in [8], in [11] and in assay [12] was Active. The EC50 in assay [1] is 255 nM; in assay [9] it was 75.6 nM; in assay [13], 154 nM. The Activity in [2] is greater than 5 µM.

Turning to `Cc1ccccc1NC(=O)NCCC(=O)O`, the results for the concentration for half-maximal inhibition (IC50) in assay [5], in [6] and in assay [10] were greater than 1000 nM, greater than 1000 nM and 9.5 nM, respectively. Moreover, the result in assay [7], in [14] and in [16] was inactive. Besides, the result in assay [8], in [11] and in assay [12] was Active. For the same molecule, the concentration for a half-maximal effect (EC50) in [9] is 29.9 nM; in assay [13] it was 984 nM. For the same molecule, the Activity in [2] and in assay [4] was greater than 5 µM in each case.

For the molecule `NCc1ccc(NC(=O)N2C(=O)C[C@@H]2C(=O)O)cc1`, the Activity in assay [2], in assay [3] and in [4] was greater than 5 µM in each case.

For `O=C(O)CC1CC(=O)N1` (stereo not given), the Activity in assay [4] was greater than 5 µM.

In the case of `Cc1ccccc1C(=O)N1C(=O)CC1CC(=O)O` (stereo not given), the IC50 in [5] is 409 nM; in assay [6] it was greater than 1000 nM; in assay [10], greater than 1000 nM; in [15] it was 419 nM. The Activity in assay [3] and in assay [4] was greater than 5 µM in each case.

Consider `Cc1ccccc1NC(=O)N1C(=O)CC1CC(=O)O` (stereo not given), for which the Activity in assay [2] and in [3] was greater than 5 µM each time.

With `Cc1ccccc1NC(=O)N1CCC[C@H]1C(=O)O`, the half-maximal inhibitory concentration (IC50) in assay [5] was 136 nM; in [6], 18.9 nM; in assay [10], greater than 1000 nM. Moreover, the figures for the EC50 in assay [1], in [9] and in assay [17] were 10 nM, 2880 nM and 140 nM, respectively. Moreover, the Activity entry in [18] is “Dose-dependent effect”. Moreover, the result in [19] was inactive.

For the molecule `Cc1ccccc1NC(=O)N1C(=O)C[C@@H]1C(=O)O`, the Activity in assay [2], in assay [3] and in [4] was greater than 5 µM throughout.

Turning to `Cc1ccccc1C(=O)N1C(=O)C[C@H]1C(=O)O`, the 50% inhibitory concentration (IC50) is 59.3 nM in assay [5], greater than 1000 nM in assay [6], greater than 1000 nM in assay [10] and 41.5 nM in assay [15]. Further, the inhibition entry in assay [20] was “Active”. The Activity in assay [3] and in assay [4] was greater than 5 µM in each case.

For the molecule `Cc1ccccc1NC(=O)N1C(=O)CC1CC(=O)NCC(=O)O` (stereo not given), the Activity in assay [3] and in [4] was greater than 5 µM throughout.

Values taken from ChEMBL document CHEMBL4321835, “Could Dissecting the Molecular Framework of β-Lactam Integrin Ligands Enhance Selectivity?” (J Med Chem, 2019).
